Reference: ChEMBL document CHEMBL1629526, “4-[1-(Substituted aryl/alkyl carbonyl)-benzoimidazol-2-yl]-benzenesulfonic acids: synthesis, antimicrobial activity, QSAR studies, and antiviral evaluation” (Eur J Med Chem, 2010)
≈ marks a conversion by molar mass, not a printed value.

Legend:
[1] = system: Respiratory syncytial virus; assay: Antiviral activity against Respiratory syncytial virus infected in human HeLa cells assessed as inhibition of virus induced cytopathicity by visual scoring of CPE; format: functional, organism-based
Feline coronavirus = assay: Antiviral activity against Feline coronavirus infected in cat CRFK cells assessed as inhibition of virus induced cytopathicity after 2 to 4 days by MTS assay; format: functional, organism-based; settings: Alphacoronavirus 1, CRFK
Human alphaherpesvirus 1 [2] = assay: Antiviral activity against thymidine kinase deficient acyclovir-resistant Herpes simplex virus 1 KOS infected in HEL cells assessed as inhibition of virus induced cytopathicity after 2 to 4 days by MTS assay; format: functional, organism-based; settings: Human alphaherpesvirus 1, KOS
Human alphaherpesvirus 2 = assay: Antiviral activity against Herpes simplex virus 2 G infected in HEL cells assessed as inhibition of virus induced cytopathicity after 2 to 4 days by MTS assay; format: functional, organism-based; settings: Human alphaherpesvirus 2, strain G
[3] = system: Vesicular stomatitis virus; assay: Antiviral activity against Vesicular stomatitis virus infected in human HeLa cells assessed as inhibition of virus induced cytopathicity by visual scoring of CPE; format: functional, organism-based
Influenza B virus [4] = assay: Antiviral activity against Influenza B virus infected in MDCK cells assessed as inhibition of virus induced cytopathicity by visual scoring of CPE; format: functional, organism-based
[5] = Cytotoxicity against MDCK cells assessed as altered cell morphology; format: cell-based, Canis lupus familiaris; settings: dog
Method in brief: (§1)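 Uninfected cell cultures run alongside the antiviral assays, exposed to serial compound dilutions and incubated at 37 °C for 2–4 days. Toxicity was scored microscopically and reported as the minimum cytotoxic concentration (MCC), the lowest concentration causing a detectable change in normal cell morphology.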

Vaccinia virus = assay: Antiviral activity against Vaccinia virus infected in HEL cells assessed as inhibition of virus induced cytopathicity after 2 to 4 days by MTS assay; format: functional, organism-based; settings: Orthopoxvirus vaccinia
[6] = system: Respiratory syncytial virus; assay: Antiviral activity against Respiratory syncytial virus infected in human HeLa cells assessed as inhibition of virus induced cytopathicity after 2 to 4 days by MTS assay; format: functional, organism-based
HeLa = assay: Cytotoxicity against human HeLa cells assessed as cell viability by MTS assay; format: cell-based; settings: hela
Method in brief: (§2)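 Uninfected cultures were run in parallel with the antiviral assays. Viability was read by colorimetric formazan MTS assay.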

[7] = system: Vesicular stomatitis virus; assay: Antiviral activity against Vesicular stomatitis virus infected in HEL cells assessed as inhibition of virus induced cytopathicity after 2 to 4 days by MTS assay; format: functional, organism-based
Felid alphaherpesvirus 1 = assay: Antiviral activity against Feline herpesvirus 1 infected in cat CRFK cells assessed as inhibition of virus induced cytopathicity after 2 to 4 days by MTS assay; format: functional, organism-based; settings: Felid alphaherpesvirus 1, CRFK
[8] = Cytotoxicity against african green monkey Vero cells assessed as altered cell morphology; format: cell-based; settings: chlorocebus sabaeus; method in brief: as §1
Influenza A virus [9] = assay: Antiviral activity against Influenza A H3N2 virus subtype infected in MDCK cells assessed as inhibition of virus induced cytopathicity by visual scoring of CPE; format: functional, organism-based
Bacillus subtilis = assay: Antimicrobial activity against Bacillus subtilis after 24 hrs by tube dilution method; format: functional
Method in brief: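 Serial dilutions in double-strength nutrient broth (I.P.) with ciprofloxacin as reference, tube dilution, incubated 37 °C for 24 h. MIC is the lowest concentration that inhibited growth.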

Aspergillus niger = assay: Antimicrobial activity against Aspergillus niger after 7 days by tube dilution method; format: functional; settings: 168 h
Human respirovirus 3 = assay: Antiviral activity against parainfluenza-3 virus infected in african green monkey Vero cells assessed as inhibition of virus induced cytopathicity after 2 to 4 days by MTS assay; format: functional, organism-based; settings: Human respirovirus 3, Vero
Sindbis virus = assay: Antiviral activity against Sindbis virus infected in african green monkey Vero cells assessed as inhibition of virus induced cytopathicity after 2 to 4 days by MTS assay; format: functional, organism-based
Escherichia coli = assay: Antimicrobial activity against Escherichia coli after 24 hrs by tube dilution method; format: functional
Coxsackievirus B4 [10] = assay: Antiviral activity against coxsackievirus B4 infected in human HeLa cells assessed as inhibition of virus induced cytopathicity after 2 to 4 days by MTS assay; format: functional, organism-based; settings: Enterovirus B
[11] = Cytotoxicity against human HEL cells assessed as altered cell morphology; format: cell-based; method in brief: as §1
[12] = Cytotoxicity against human HeLa cells assessed as altered cell morphology; format: cell-based; method in brief: as §1
MDCK = assay: Cytotoxicity against MDCK cells assessed as cell viability by MTS assay; format: cell-based, Canis lupus familiaris; settings: dog, mdck; method in brief: as §2
Candida albicans = assay: Antimicrobial activity against Candida albicans after 48 hrs by tube dilution method; format: functional
Human alphaherpesvirus 1 [13] = assay: Antiviral activity against Herpes simplex virus 1 KOS infected in HEL cells assessed as inhibition of virus induced cytopathicity after 2 to 4 days by MTS assay; format: functional, organism-based; settings: Human alphaherpesvirus 1, KOS
[14] = Cytotoxicity against cat CRFK cells assessed as cell viability by MTS assay; format: cell-based, Felis catus; settings: crfk; method in brief: as §2
[15] = system: Vesicular stomatitis virus; assay: Antiviral activity against Vesicular stomatitis virus infected in human HeLa cells assessed as inhibition of virus induced cytopathicity after 2 to 4 days by MTS assay; format: functional, organism-based
Staphylococcus aureus = assay: Antimicrobial activity against Staphylococcus aureus after 24 hrs by tube dilution method; format: functional
Coxsackievirus B4 [16] = assay: Antiviral activity against Coxsackie virus B4 infected in african green monkey Vero cells assessed as inhibition of virus induced cytopathicity after 2 to 4 days by MTS assay; format: functional, organism-based; settings: Enterovirus B
Coxsackievirus B4 [17] = assay: Antiviral activity against coxsackievirus B4 infected in human HeLa cells assessed as inhibition of virus induced cytopathicity by visual scoring of CPE; format: functional, organism-based; settings: Enterovirus B
Influenza A virus [18] = assay: Antiviral activity against Influenza A H3N2 virus subtype infected in MDCK cells assessed as inhibition of virus induced cytopathicity after 2 to 4 days by MTS assay; format: functional, organism-based
Punta Toro virus = assay: Antiviral activity against Punta Toro virus infected in african green monkey Vero cells assessed as inhibition of virus induced cytopathicity after 2 to 4 days by MTS assay; format: functional, organism-based
[19] = system: Mammalian orthoreovirus 1; assay: Antiviral activity against Reovirus 1 virus infected in african green monkey Vero cells assessed as inhibition of virus induced cytopathicity after 2 to 4 days by MTS assay; format: functional, organism-based; settings: Mammalian orthoreovirus 1, Vero
Influenza B virus [20] = assay: Antiviral activity against Influenza B virus infected in MDCK cells assessed as inhibition of virus induced cytopathicity after 2 to 4 days by MTS assay; format: functional, organism-based

Structure (SMILES) | EC50 [1] | EC50 (Feline coronavirus) | EC50 (Human alphaherpesvirus 1 [2]) | EC50 (Human alphaherpesvirus 2) | EC50 [3] | EC50 (Influenza B virus [4]) | MCC [5] | EC50 (Vaccinia virus) | EC50 [6] | CC50 (HeLa) | EC50 [7] | EC50 (Felid alphaherpesvirus 1) | MCC [8] | EC50 (Influenza A virus [9]) | MBC (Bacillus subtilis) | MFC (Aspergillus niger) | EC50 (Human respirovirus 3) | EC50 (Sindbis virus) | MBC (Escherichia coli) | EC50 (Coxsackievirus B4 [10]) | also measured
Cc1ccccc1C(=O)n1c(-c2ccc(S(=O)(=O)O)cc2)nc2ccccc21 | > 100 µg/mL | > 100 µg/mL | > 100 µg/mL | > 100 µg/mL | > 100 µg/mL | > 100 µg/mL | > 100 µg/mL | > 100 µg/mL | > 100 µg/mL | > 100 µg/mL | > 100 µg/mL | > 100 µg/mL | > 100 µg/mL | > 100 µg/mL | > 50 µg/mL | > 50 µg/mL | > 100 µg/mL | > 100 µg/mL | 3.12 µg/mL (≈ 7.95 µM) | > 100 µg/mL | MCC [11]: > 100 µg/mL; MCC [12]: > 100 µg/mL; CC50 (MDCK): > 100 µg/mL; MFC (Candida albicans): 50 µg/mL (≈ 127 µM); EC50 (Human alphaherpesvirus 1 [13]): > 100 µg/mL; CC50 [14]: > 100 µg/mL; EC50 [15]: > 100 µg/mL; MBC (Staphylococcus aureus): 6.25 µg/mL (≈ 15.9 µM); EC50 (Coxsackievirus B4 [16]): > 100 µg/mL; EC50 (Coxsackievirus B4 [17]): > 100 µg/mL; EC50 (Influenza A virus [18]): > 100 µg/mL; EC50 (Punta Toro virus): > 100 µg/mL; EC50 [19]: > 100 µg/mL; EC50 (Influenza B virus [20]): > 100 µg/mL
Cc1ccc(C(=O)n2c(-c3ccc(S(=O)(=O)O)cc3)nc3ccccc32)cc1 | > 100 µg/mL | > 100 µg/mL | > 100 µg/mL | > 100 µg/mL | > 100 µg/mL | > 100 µg/mL | > 100 µg/mL | > 100 µg/mL | > 100 µg/mL | > 100 µg/mL | > 100 µg/mL | > 100 µg/mL | > 100 µg/mL | > 100 µg/mL | 6.25 µg/mL (≈ 15.9 µM) | > 50 µg/mL | > 100 µg/mL | > 100 µg/mL | 25 µg/mL (≈ 63.7 µM) | > 100 µg/mL | MCC [11]: > 100 µg/mL; MCC [12]: > 100 µg/mL; CC50 (MDCK): > 100 µg/mL; MFC (Candida albicans): 50 µg/mL (≈ 127 µM); EC50 (Human alphaherpesvirus 1 [13]): > 100 µg/mL; CC50 [14]: > 100 µg/mL; EC50 [15]: > 100 µg/mL; MBC (Staphylococcus aureus): 12.5 µg/mL (≈ 31.9 µM); EC50 (Coxsackievirus B4 [16]): > 100 µg/mL; EC50 (Coxsackievirus B4 [17]): > 100 µg/mL; EC50 (Influenza A virus [18]): > 100 µg/mL; EC50 (Punta Toro virus): > 100 µg/mL; EC50 [19]: > 100 µg/mL; EC50 (Influenza B virus [20]): > 100 µg/mL
